Assays:
[1] = molecular target: Cannabinoid receptor 1 (Homo sapiens, UniProt P21554); experiment: Binding affinity at the CB1 receptor
[2] = molecular target: Cannabinoid receptor 2 (Homo sapiens, UniProt P34972); experiment: Binding affinity at the CB2 receptor
[3] = Half life in C57BL/6 mouse; assay type: ADME, organism-based; conditions: in vivo
[4] = system: Rattus norvegicus; experiment: Reduction in food intake in SD rat at 18 hrs after administration of 3.0 mg/kg, po; assay type: functional, Sprague-Dawley; parameters: scale not given: the % may be the effect or the level left
Method in brief: (§1)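 Diet-induced obese Sprague–Dawley rats, six per treatment group, dosed orally with the compound in 10% Tween 80 in water 30–60 min before dark onset. Food cups weighed every 5 min in an automated system over the 18 h after dosing. Overnight body weight change also recorded. Suppression is expressed relative to vehicle-treated controls.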

[5] = system: Rattus norvegicus; experiment: Reduction in food intake in SD rat at 18 hrs after administration of 1.0 mg/kg, po; assay type: functional, Sprague-Dawley; parameters: scale not given: the % may be the effect or the level left; method in brief: as §1
[6] = Half life in rhesus macaque; assay type: ADME, organism-based, Macaca mulatta; conditions: rhesus monkey, in vivo
[7] = Half life in Sprague-Dawley rat; assay type: ADME, organism-based; conditions: in vivo
[8] = Oral bioavailability in Beagle dog; assay type: ADME, organism-based, Canis lupus familiaris; conditions: in vivo
[9] = Half life in Beagle dog; assay type: ADME, organism-based, Canis lupus familiaris; conditions: in vivo
[10] = system: Rattus norvegicus; experiment: Reduction in food intake in SD rat at 18 hrs after administration of 0.3 mg/kg, po; assay type: functional, Sprague-Dawley; parameters: scale not given: the % may be the effect or the level left; method in brief: as §1
[11] = Oral bioavailability in C57BL/6 mouse; assay type: ADME, organism-based; conditions: in vivo
[12] = Plasma clearance in Sprague-Dawley rat; assay type: ADME, organism-based
[13] = Plasma clearance in C57BL/6 mouse; assay type: ADME, organism-based
[14] = Plasma clearance in Beagle dog; assay type: ADME, organism-based, Canis lupus familiaris
[15] = system: Mus musculus; experiment: Reduction in food intake in wild type C57BL/6 mice at 2 hrs after administration of 10 mg/kg, po; assay type: functional; parameters: scale not given: the % may be the effect or the level left
Method in brief: (§2)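 Ad libitum fed 12-week-old male C57BL/6 mice, n = 12 per group, given the compound orally at 1, 3 or 10 mpk in 0.225% methylcellulose/10% Tween 80 about 30 min before the dark phase. Food intake measured at 2 h and overnight. Overnight (18 h) body weight gain recorded and compared with vehicle.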

[16] = Oral bioavailability in Sprague-Dawley rat; assay type: ADME, organism-based; conditions: in vivo
[17] = Rat brain to plasma ratio at 4 hrs post iv dosing; assay type: ADME, organism-based; conditions: Sprague-Dawley
Method in brief: (§3)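 Sprague–Dawley rats were dosed intravenously as part of a pharmacokinetic profile. Brain and plasma concentrations were sampled at 0.25 h and at 4 h post-dose and expressed as a brain-to-plasma ratio.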

[18] = Oral bioavailability in rhesus macaque; assay type: ADME, organism-based, Macaca mulatta; conditions: rhesus monkey, in vivo
[19] = Plasma clearance in rhesus macaque; assay type: ADME, organism-based, Macaca mulatta; conditions: rhesus monkey
[20] = Rat brain to plasma ratio at 0.25 hrs post iv dosing; assay type: ADME, organism-based; conditions: Sprague-Dawley; method in brief: as §3
[21] = system: Mus musculus; experiment: Reduction in body weight overnight (18 hrs) in wild type C57BL/6 mice at 10 mg/kg; assay type: functional; parameters: scale not given: the % may be the effect or the level left; method in brief: as §2

Cannabinoid receptor 1, sequence (P21554 whole entry): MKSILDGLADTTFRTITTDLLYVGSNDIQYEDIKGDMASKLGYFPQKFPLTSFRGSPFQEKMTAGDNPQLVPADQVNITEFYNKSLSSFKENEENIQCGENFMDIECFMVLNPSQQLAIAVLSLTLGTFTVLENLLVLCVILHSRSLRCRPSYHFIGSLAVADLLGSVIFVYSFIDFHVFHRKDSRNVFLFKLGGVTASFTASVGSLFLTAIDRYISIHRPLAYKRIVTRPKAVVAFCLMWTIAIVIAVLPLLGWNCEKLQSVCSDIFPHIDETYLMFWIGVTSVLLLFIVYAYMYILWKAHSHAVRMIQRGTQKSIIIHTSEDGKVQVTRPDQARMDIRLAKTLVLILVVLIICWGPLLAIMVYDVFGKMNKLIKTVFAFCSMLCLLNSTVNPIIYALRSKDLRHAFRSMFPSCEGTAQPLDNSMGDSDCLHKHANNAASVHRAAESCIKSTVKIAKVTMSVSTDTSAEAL
Cannabinoid receptor 2, sequence (P34972 whole entry): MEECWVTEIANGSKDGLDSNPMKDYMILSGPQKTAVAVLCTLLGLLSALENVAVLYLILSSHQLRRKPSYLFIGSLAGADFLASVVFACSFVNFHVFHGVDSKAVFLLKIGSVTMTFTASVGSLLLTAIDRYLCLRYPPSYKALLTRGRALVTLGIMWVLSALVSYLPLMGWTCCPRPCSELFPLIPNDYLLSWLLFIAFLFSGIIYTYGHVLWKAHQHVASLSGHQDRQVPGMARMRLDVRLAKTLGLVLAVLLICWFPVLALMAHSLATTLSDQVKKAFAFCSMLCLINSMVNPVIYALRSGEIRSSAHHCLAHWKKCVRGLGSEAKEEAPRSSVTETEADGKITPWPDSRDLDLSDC

IC50 [1]	IC50 [2]	Structure (SMILES)	also measured
120 nM	1100 nM	CC(=O)c1c(N)c2cc(-c3ccc(Cl)cc3)c(-c3ccc(Cl)cc3Cl)nc2n(C)c1=O	–
3.7 nM	1800 nM	COCCn1c(=O)c(C(C)=O)c(NC(C)=O)c2cc(-c3ccc(Cl)cc3)c(-c3ccc(Cl)cc3Cl)nc21	–
32 nM	1500 nM	CC(=O)Nc1c(C(C)=O)c(=O)n(CCO)c2nc(-c3ccc(Cl)cc3Cl)c(-c3ccc(Cl)cc3)cc12	–
15 nM	5400 nM	CC(=O)Nc1c(C(C)C)c(=O)n(C)c2nc(-c3ccc(Cl)cc3Cl)c(-c3ccc(Cl)cc3)cc12	–
55 nM	1400 nM	CC(=O)c1c(C)c2cc(-c3ccc(Cl)cc3)c(-c3ccc(Cl)cc3Cl)nc2n(C)c1=O	–
24 nM	3200 nM	COCC(=O)Nc1c(C(C)=O)c(=O)n(C)c2nc(-c3ccc(Cl)cc3Cl)c(-c3ccc(Cl)cc3)cc12	–
24 nM	1100 nM	COc1c(NC(C)=O)c2cc(-c3ccc(Cl)cc3)c(-c3ccc(Cl)cc3Cl)nc2n(C)c1=O	–
–	4100 nM	CC(=O)Nc1c(C(C)=O)c(=O)n(C)c2nc(-c3ccc(Cl)cc3Cl)c(-c3ccc(Cl)cc3)cc12 [NAPHTHYRIDINONE]	half-life [3]: > 8 h; Activity [4]: 68%; Activity [5]: 39%; half-life [6]: 22 h; half-life [7]: > 8 h; bioavailability [8]: 100%; half-life [9]: > 24 h; Activity [10]: 22%; bioavailability [11]: 70%; clearance [12]: 12 mL/min/kg; clearance [13]: 13.9 mL/min/kg; clearance [14]: 4.4 mL/min/kg; Activity [15]: 49%; bioavailability [16]: 93%; Kp at 4 h [17]: 2.7; bioavailability [18]: 96%; clearance [19]: 1.4 mL/min/kg; Kp at 0.25 h [20]: 0.9; Activity [21]: 88%
2.3 nM	5100 nM	CC(=O)Nc1c(C(C)=O)c(=O)n(Cc2ccccc2)c2nc(-c3ccc(Cl)cc3Cl)c(-c3ccc(Cl)cc3)cc12	–
35 nM	720 nM	CC(=O)Nc1c(C#N)c(=O)n(C)c2nc(-c3ccc(Cl)cc3Cl)c(-c3ccc(Cl)cc3)cc12	–
5.2 nM	1400 nM	CC(=O)Nc1c(C(C)=O)c(=O)n(CC2CCCO2)c2nc(-c3ccc(Cl)cc3Cl)c(-c3ccc(Cl)cc3)cc12 (centres undefined)	–
110 nM	380 nM	CC(=O)Nc1cc(=O)n(C)c2nc(-c3ccc(Cl)cc3Cl)c(-c3ccc(Cl)cc3)cc12	–
26 nM	1500 nM	CC(=O)Nc1c(C)c(=O)n(C)c2nc(-c3ccc(Cl)cc3Cl)c(-c3ccc(Cl)cc3)cc12	–
2.3 nM	6200 nM	CC(=O)Nc1c(C(C)=O)c(=O)n(CC(C)C)c2nc(-c3ccc(Cl)cc3Cl)c(-c3ccc(Cl)cc3)cc12	–
46 nM	3600 nM	CC(=O)c1c(NC(=O)CO)c2cc(-c3ccc(Cl)cc3)c(-c3ccc(Cl)cc3Cl)nc2n(C)c1=O	–
20 nM	2500 nM	CC(=O)Nc1c(N(C)C)c(=O)n(C)c2nc(-c3ccc(Cl)cc3Cl)c(-c3ccc(Cl)cc3)cc12	–
77 nM	1400 nM	CC(=O)Nc1c(C(C)=O)c(=O)[nH]c2nc(-c3ccc(Cl)cc3Cl)c(-c3ccc(Cl)cc3)cc12	–
96 nM	1400 nM	CC(=O)c1c(N(C)C)c2cc(-c3ccc(Cl)cc3)c(-c3ccc(Cl)cc3Cl)nc2n(C)c1=O	–
